Laboratory results from ChEMBL document CHEMBL1123901, “Inhibition of delayed hypersensitivity reactions by cinnamyl 1-thioglycosides” (J Med Chem, 1987).

What was measured:
Type in all cases: functional
[1] = species: Cavia porcellus; test: Effect on guinea pig T cell proliferation was tested by measuring the incorporation of [3H]-thymidine uptake at the concentration of 0 uM
Method in brief: (§1)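 Strain 2 female guinea pigs were immunized with 100 μg OVA in CFA split over the footpads. At day 14 they received mineral oil ip, and the exudate was collected 4 days later. T cells were enriched on nylon wool. 2×10^5 cells per well were cultured with 10% irradiated (2100 rads) exudate cells, OVA (10 μg/mL) and compound, for 72 h at 37 °C in 5% CO2. [3H]thymidine (1 μCi) was added 18-24 h before harvest. Triplicate wells; mean Δcpm ± SD.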

[2] = species: Cavia porcellus; test: Effect on guinea pig T cell proliferation was tested by measuring the incorporation of [3H]thymidine uptake at the concentration of 500 uM; method in brief: as §1
[3] = species: Cavia porcellus; test: Effect on guinea pig T cell proliferation was tested by measuring the incorporation of [3H]thymidine uptake at the concentration of 10 uM; method in brief: as §1
[4] = species: Cavia porcellus; test: Effect on guinea pig T cell proliferation was tested by measuring the incorporation of [3H]thymidine uptake at the concentration of 250 uM; method in brief: as §1
[5] = species: Cavia porcellus; test: Effect on guinea pig T cell proliferation was tested by measuring the incorporation of [3H]thymidine uptake at the concentration of 750 uM; method in brief: as §1
[6] = species: Cavia porcellus; test: Effect on guinea pig T cell proliferation was tested by measuring the incorporation of [3H]-thymidine uptake at the concentration of 100 uM; method in brief: as §1
[7] = species: Cavia porcellus; test: Effect on guinea pig T cell proliferation was tested by measuring the incorporation of [3H]thymidine uptake at the concentration of 1000 uM; method in brief: as §1
[8] = species: Cavia porcellus; test: [3H]thymidine uptake was determined by liquid scintillation spectroscopy in 3 treated Macrophages plus OVA (10 ug/mL)
Method in brief: (§2)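 Guinea pig PELs and irradiated (2100 rads) exudate macrophages were each preincubated with compound (1 mM or 500 μM, depending on agent) for 18 h at 37 °C, then washed. Macrophages were pulsed with OVA 100 μg/mL for 1 h at 37 °C and washed. Cells were viability-adjusted by trypan blue and mixed, with or without OVA 10 μg/mL. Culture ran 72 h at 37 °C with [3H]thymidine read by scintillation, as mean Δcpm × 10^-3.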

[9] = species: Cavia porcellus; test: [3H]-Thymidine uptake was determined by liquid scintillation spectroscopy in Macrophages pretreated with 500 uM 21 at 37 degree C for 18 h; method in brief: as §2
[10] = species: Cavia porcellus; test: [3H]thymidine uptake was determined by liquid scintillation spectroscopy in compound 21 pretreated OVA pulsed Macrophages plus OVA (10 ug/mL); method in brief: as §2
[11] = species: Cavia porcellus; test: Inhibitory activity against [3H]thymidine uptake by cinnamyl 1-thioglycosides in guinea pig T cell proliferation; method in brief: as §1
[12] = species: Cavia porcellus; test: [3H]thymidine uptake was determined by liquid scintillation spectroscopy in Macrophages; method in brief: as §2
[13] = species: Cavia porcellus; test: [3H]-Thymidine uptake was determined by liquid scintillation spectroscopy in compound 21 treated Macrophages pretreated with 500 uM of 21 at 37 degree C for 18 h; method in brief: as §2
[14] = species: Cavia porcellus; test: [3H]-Thymidine uptake was determined by liquid scintillation spectroscopy in compound 21 pretreated Macrophages plus OVA (ug/mL) pretreated with 500 uM of 21 at 37 degree C for 18 h; method in brief: as §2
[15] = species: Cavia porcellus; test: [3H]-Thymidine uptake was determined by liquid scintillation spectroscopy in 21 pretreated OVA pulsed Macrophages plus OVA (10 ug/mL) pretreated with 500 uM of 21 at 37 degree C for 18 h; method in brief: as §2
[16] = species: Cavia porcellus; test: [3H]thymidine uptake was determined by liquid scintillation spectroscopy in ovalbumin pulsed Macrophages
Method in brief: (§3)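 Pretreatment protocol. Strain 2 female guinea pigs immunized with OVA in CFA (100 μg OVA; 0.1 mL/foot); mineral oil given ip at day 14, peritoneal exudate collected 4 days later. Nylon-wool-enriched T cells (PELs) and irradiated (2100 rads) exudate macrophages each incubated with sugar derivative 18 h at 37 °C, then washed. Macrophages pulsed with OVA 100 μg/mL for 1 h at 37 °C and washed. Viability adjusted by trypan blue; populations mixed and cultured 72 h at 37 °C. [3H]thymidine (1 μCi) added 18-24 h before harvest; read by liquid scintillation as mean Δcpm ×10^-3.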

[17] = species: Cavia porcellus; test: [3H]-Thymidine uptake was determined by liquid scintillation spectroscopy in OVA pulsed Macrophages pretreated with 500 uM of 21 at 37 degree C for 18 h; method in brief: as §2
[18] = species: Cavia porcellus; test: [3H]thymidine uptake was determined by liquid scintillation spectroscopy in OVA pulsed compound 21 pretreated Macrophages pretreated with 500 uM of 21 at 37 degree C for 18 h; method in brief: as §2
[19] = species: Cavia porcellus; test: [3H]thymidine uptake was determined by liquid scintillation spectroscopy in compound 2 treated Macrophages; method in brief: as §2
[20] = species: Cavia porcellus; test: [3H]-Thymidine uptake was determined by liquid scintillation spectroscopy in ovalbumin (OVA) pulsed compound 2 treated Macrophages; method in brief: as §2
[21] = test system: Mus musculus; test: Percent reduction in mice after intraperitoneal administration 3 mg/kg
Method in brief: (§4)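 DTH in A/J female mice (20-23 g): cyclophosphamide 200 mg/kg sc, then iv sensitization with 10^8 washed SRBC 3 days later. On day 6 after sensitization, one hind footpad challenged with 10^8 SRBC in 20 μL, the other given saline. Dosing ip or po to overnight-fasted mice 20 min before challenge. Swelling read at 24 and 48 h as antigen minus saline footpad (mm × 10), by constant-pressure caliper.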

[22] = test system: Mus musculus; test: Percent reduction in mice after oral administration 10 mg/kg; method in brief: as §4
[23] = test system: Mus musculus; test: Compound was administered orally to mice before increase in foot-pad thickness at a dose of 3 mg/kg; details: route oral; method in brief: as §4
[24] = test system: Mus musculus; test: Percent reduction in mice after intraperitoneal administration 10 mg/kg; method in brief: as §4
[25] = test system: Mus musculus; test: Compound was administered intraperitoneally to mice before increase in foot-pad thickness at a dose of 10 mg/kg; details: route intraperitoneal; method in brief: as §4
[26] = species: Cavia porcellus; test: [3H]thymidine uptake was determined by liquid scintillation spectroscopy in compound 4 pretreated OVA pulsed Macrophages plus OVA (10 ug/mL); method in brief: as §2
[27] = species: Cavia porcellus; test: [3H]thymidine uptake was determined by liquid scintillation spectroscopy in ovalbumin (OVA) pulsed compound 4 treated Macrophages; method in brief: as §3
[28] = test system: Mus musculus; test: Compound was administered intraperitoneally to mice before increase in foot-pad thickness at a dose of 30 mg/kg; details: route intraperitoneal; method in brief: as §4
[29] = species: Cavia porcellus; test: [3H]thymidine uptake was determined by liquid scintillation spectroscopy in compound 4 treated Macrophages pretreated with 500 uM of 4 at 37 degree C for 18 h; details: in the assay text read “1 mM” for “500 uM”; method in brief: as §2
[30] = test system: Mus musculus; test: Percent reduction in mice after intraperitoneal administration of 30 mg/kg; method in brief: as §4
[31] = species: Cavia porcellus; test: [3H]thymidine uptake was determined by liquid scintillation spectroscopy in 4 pretreated OVA pulsed Macrophages plus OVA (10 ug/mL) pretreated with 500 uM of 4 at 37 degree C for 18 h; details: in the assay text read “1 mM” for “500 uM”; method in brief: as §2
[32] = test system: Mus musculus; test: Compound was administered orally to mice before increase in foot-pad thickness at a dose of 30 mg/kg; details: route oral; method in brief: as §4
[33] = test system: Mus musculus; test: Compound was administered intraperitoneally to mice before increase in foot-pad thickness at a dose of 3 mg/kg; details: route intraperitoneal; method in brief: as §4
[34] = test system: Mus musculus; test: Percent reduction in mice after oral administration of 30 mg/kg; method in brief: as §4
[35] = species: Cavia porcellus; test: [3H]-Thymidine uptake was determined by liquid scintillation spectroscopy in OVA pulsed compound 4 pretreated Macrophages pretreated with 500 uM of 4 at 37 degree C for 18 h; details: in the assay text read “1 mM” for “500 uM”; method in brief: as §2
[36] = species: Cavia porcellus; test: [3H]-Thymidine uptake was determined by liquid scintillation spectroscopy in Macrophages pretreated with 500 uM of 4 at 37 degree C for 18 h; details: in the assay text read “1 mM” for “500 uM”; method in brief: as §2
[37] = test system: Mus musculus; test: Compound was administered orally to mice before increase in foot-pad thickness at a dose of 10 mg/kg; details: route oral; method in brief: as §4
[38] = test system: Mus musculus; test: Percent reduction in mice after oral administration 3 mg/kg; method in brief: as §4

Structure (SMILES)	Activity [1]	Activity [2]	Activity [3]	Activity [4]	Activity [5]	Activity [6]	Activity [7]	IC50 ([11]; t-cell)	Delta cpm x10e-3 [12]	Delta cpm x10e-3 [16]	Delta cpm x10e-3 [19]	other results
NCC1OC(SC/C=C/c2ccccc2)C(O)C(O)C1O (stereo not drawn)	81 Δcpm x10e-3	1.23 Δcpm x10e-3	120 Δcpm x10e-3	71.1 Δcpm x10e-3	0.02 Δcpm x 10^-3	101 Δcpm x10e-3	0.01 Δcpm x10e-3	–	–	–	–	–
CC1OC(SC/C=C/c2ccccc2)C(O)C(O)C1O (stereo in doubt; 21)	89.1 Δcpm x10e-3	0.11 Δcpm x10e-3	86.5 Δcpm x10e-3	26.7 Δcpm x10e-3	0 Δcpm x 10^-3	66.3 Δcpm x10e-3	0 Δcpm x10e-3	102 µM	1.46	45.43	2.26	Delta cpm x10e-3 [8]: 14.22; Delta cpm x10e-3 [9]: 1.34; Delta cpm x10e-3 [10]: 11.14; Delta cpm x10e-3 [13]: 1.62; Delta cpm x10e-3 [14]: 2.63; Delta cpm x10e-3 [15]: 3.82; Delta cpm x10e-3 [17]: 29.03; Delta cpm x10e-3 [18]: 2.63; Delta cpm x10e-3 [20]: 13.97
CC(=O)NCC1OC(SC/C=C/c2ccccc2)C(O)C(O)C1O (stereo not drawn)	79.8 Δcpm x10e-3	39.3 Δcpm x10e-3	70.7 Δcpm x10e-3	52.9 Δcpm x10e-3	38.8 Δcpm x 10^-3	66.6 Δcpm x10e-3	36 Δcpm x10e-3	–	–	–	–	–
CC1OC(SC/C=C/c2ccccc2)C(O)C(O)C1O (stereo in doubt; 4)	72.8 Δcpm x10e-3	1.51 Δcpm x10e-3	93.6 Δcpm x10e-3	5.8 Δcpm x10e-3	0.02 Δcpm x 10^-3	62.1 Δcpm x10e-3	0.06 Δcpm x10e-3	160 µM	6.67	141.55	4.89	Reduction [21]: 13%; Reduction [22]: 18%; Activity [23]: 0.98 mm x10; Reduction [24]: 47%; Activity [25]: 2.78 mm x10; Delta cpm x10e-3 [26]: 139.97; Delta cpm x10e-3 [27]: 104.36; Activity [28]: 2.34 mm x10; Delta cpm x10e-3 [29]: 2.81; Reduction [30]: 56%; Delta cpm x10e-3 [31]: 49.95; Activity [32]: 0.77 mm x10; Activity [33]: 4.6 mm x10; Reduction [34]: 34%; Delta cpm x10e-3 [35]: 33.97; Delta cpm x10e-3 [36]: 4.75; Activity [37]: 0.96 mm x10; Reduction [38]: 16%
COCC1OC(SC/C=C/c2ccccc2)C(O)C(O)C1O (stereo not drawn)	88 Δcpm x10e-3	0 Δcpm x10e-3	97 Δcpm x10e-3	1.23 Δcpm x10e-3	0 Δcpm x 10^-3	36.2 Δcpm x10e-3	0 Δcpm x10e-3	–	–	–	–	IC50 ([11]; Cavia porcellus, T-cell, 72 h): 41 µM
CCCC(=O)NCC1OC(SC/C=C/c2ccccc2)C(O)C(O)C1O (stereo not drawn)	85.8 Δcpm x10e-3	0 Δcpm x10e-3	68.4 Δcpm x10e-3	1.73 Δcpm x10e-3	0 Δcpm x 10^-3	45 Δcpm x10e-3	0.07 Δcpm x10e-3	–	–	–	–	–
